# From PubChem BioAssay
# CDK5 inh: CDK5/p35 (human) kinase inhibition; Q00535+Q15078; Recombinant CDK5/p35, ADP-Glo luminescence, 60 min; inhibition, % at 10 µM; actives 0.01% (n = 330,000);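 active = highest replicate inhibition of at least 50% and at least 75% of replicates reaching 50%; inconclusive = only one of the two criteria met; inactive = both criteria failed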;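 also: plate controls were DMSO neutral control for no effect and GW8510 at 10 µM for full effect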
# Target sequence (Q00535 whole entry, looked up): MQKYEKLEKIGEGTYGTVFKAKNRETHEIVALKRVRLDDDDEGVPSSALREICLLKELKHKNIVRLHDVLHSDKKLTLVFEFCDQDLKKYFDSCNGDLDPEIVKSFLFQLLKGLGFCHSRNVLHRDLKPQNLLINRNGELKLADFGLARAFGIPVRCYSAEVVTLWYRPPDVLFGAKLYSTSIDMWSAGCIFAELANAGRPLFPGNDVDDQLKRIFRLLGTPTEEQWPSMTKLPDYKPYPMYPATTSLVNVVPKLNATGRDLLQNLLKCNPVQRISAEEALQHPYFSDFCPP
# Target sequence (Q15078 whole entry, looked up): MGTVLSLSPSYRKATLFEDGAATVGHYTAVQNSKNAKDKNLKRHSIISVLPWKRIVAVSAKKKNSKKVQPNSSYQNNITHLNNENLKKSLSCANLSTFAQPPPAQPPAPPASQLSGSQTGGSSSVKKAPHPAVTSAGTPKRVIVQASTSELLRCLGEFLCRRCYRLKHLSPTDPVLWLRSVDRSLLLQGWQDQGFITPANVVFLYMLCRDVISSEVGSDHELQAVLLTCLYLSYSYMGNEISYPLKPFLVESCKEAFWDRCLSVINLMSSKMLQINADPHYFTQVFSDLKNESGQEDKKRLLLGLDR
# HIV Env fusion: blocks HIV Env-driven cell-cell fusion; HeLa-JRFL Env/CEM21 cell fusion, luciferase; inhibition, % at 12.3 µM; actives 1.1% (n = 360,000);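 active = mean replicate inhibition score of at least 50 and every replicate individually at or above 50; inconclusive = only one of the two criteria met; inactive = mean below 50 and not all replicates reaching 50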;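 also: 0% = plate neutral controls and 100% = maraviroc near 300 nM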
# INS-1E GSIS act: GLuc luminescence reporter in INS-1E cells, primary screen for activators of glucose-dependent secretion of insulin | INS-1E GLuc reporter insulin secretion, 2-3 h | activation, % at 16.6 µM | actives 0.61% (n = 370,000) | AID 743287;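 active = lowest replicate activation of at least 40%, so every replicate reaches that level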;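 also: 0% = median of neutral control wells and 100% = median of IBMX positive control wells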
# PAX8 inh HTS: PAX8 transcriptional activity inhibition; RMG-I TPO-luciferase reporter, SteadyGlo, 24 h; inhibition, % at 12.6 µM; actives 1.2% (n = 360,000);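 active = mean replicate inhibition at least 60% with every replicate also reaching 60%; inconclusive = only one of the two criteria is met; inactive = mean below 60% and not all replicates reaching 60%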;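 also: luciferase light reporting Pax8 driven TPO promoter activity; plate controls were median of neutral control wells for no effect and mitoxantrone controls for full effect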
# Cneo AK release: Cryptococcus neoformans lysis via adenylate kinase release; lysis activity, % at 15 µM; AID 651654; actives 0.2% (n = 360,000); C. neoformans lysis, adenylate kinase release luminescence, 4 h; normalised: neutral wells 0, clomiphene wells 100;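 active = mean lysis activity across replicates of at least 80%, whatever share of replicates individually reach that level; inactive = mean lysis activity below 80%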
#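 Material: C. neoformans cells | Amount: Yeast cell density of 5 × 10^6 cells/mL | Medium: Fresh YPD growth medium | Dosing: Single dose | Times: Static 4 h at 37 °C with compound, 1 h detection | Detection: AK luminescence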
# dFosB act: enhances mouse delta FosB homodimer DNA binding; actives 0.99% (n = 340,000); purified delta FosB, TAMRA-CDK5 oligo fluorescence polarization; percent of positive-control signal above neutral wells; activation, % at 25 µM; P13346; AID 493131;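 active = mean activation above about 17%, with every replicate also reaching it, limit read from the data, passing the limit was not always enough; inconclusive = only one of the two conditions met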
# * marks the source's active call; other numbers are inactive results; ? = inconclusive; / = no result shown; ! = repeats disagree; [ ] = remark or other dose. Shown are actives, neighbours in structure and some others; about 2.9% of the full set was active somewhere.
SMILES,CDK5 inh,HIV Env fusion,INS-1E GSIS act,PAX8 inh HTS,Cneo AK release,dFosB act
COc1ccc2c3c([nH]c2c1)[C@@H](CO)N(C(=O)C1CCCCC1)CC31CCN(C)CC1,/,/,-9.5,/,/,/
COc1ccc(CNC(=O)C[C@@H]2C=C[C@H](NC(=O)CN(C)C)[C@H](CO)O2)cc1,/,-3.5[16.7 µM],-2.4,-3.1,1.6,/
O=C(NC1CC(=O)N(c2ccccc2)C1)C(=O)c1c[nH]c2ccccc12 (stereo not given),-2.4,61.5*,-2.5,21.6,-2.4,-4.8
C[C@H](CO)N1C[C@H](C)[C@@H](CN(C)CC2CCCCC2)Oc2ccc(NC(=O)Nc3ccc4c(c3)OCO4)cc2CC1=O,/,24.6[16.7 µM],6.8,90.2*,2.5,/
Cc1ccc(-c2nc(CS(=O)(=O)CC(=O)N3CCCCCC3)c(C)o2)cc1,-0.4,51.1*,/,30.9,1.4,-7.9
CC(C)NC(=O)Nc1ccc2c(c1)CC(=O)N([C@H](C)CO)C[C@H](C)[C@H](CN(C)Cc1ccc(Oc3ccccc3)cc1)O2,/,/,-34.2,3.9,1.7,/
C[C@@H]1CN([C@@H](C)CO)C(=O)c2cccc(NC(=O)c3ccncc3)c2O[C@H]1CN(C)Cc1ccc(C(=O)O)cc1,/,/,17.4,-5.8,-5.7,/
COc1ccc(NC(=O)N2CCN(CCC#N)CC2)cc1,-0.4,22.9,/,-16.3,10.3,-6.9
Cc1ccc2cccc(NS(=O)(=O)c3ccccc3)c2n1,/,-28.7,-0.6,96.2*,/,/
COCC#Cc1cnc2c(c1)C(=O)N([C@@H](C)CO)C[C@@H](C)[C@@H](CN(C)C(=O)Nc1ccccc1F)O2,/,-24.2[16.7 µM],11.4,/,-1.0,/
CS(=O)(=O)c1ncc(Cl)c(C(=O)Nc2ccc(OC(F)F)cc2)n1,2.2,/,58.6*,/,-1.3,-5.3
c1ccc(-c2ccc(C3[C@H]4CNC[C@@H]3N4Cc3ccccn3)cc2)cc1 (stereo not given in full),/,/,30.4,-10.0,/,/
Cc1noc(C)c1NC(=O)N(C)C[C@H]1Oc2ncc(C#CC3CCCCC3)cc2C(=O)N([C@H](C)CO)C[C@@H]1C,/,3.4[16.7 µM],-8.9,/,-1.1,/
COc1ccc(-c2nn(-c3ccccc3)cc2/C=N/N2C(=O)CSC2=S)cc1,0.0,66.8*,13.2,/,-3.5,-9.1
COc1cccc(S(=O)(=O)N2CCC3(CC2)CN(C(=O)Nc2cccc(F)c2)[C@H](CO)c2[nH]c4cc(OC)ccc4c23)c1,/,21.7[16.7 µM],-11.4,/,/,/
CC(C)(C)S(=O)N1Cc2cc(C(=O)Nc3ccc(-c4ccccc4)cc3)nc(-c3cccc(-c4cccc(F)c4)c3)c2[C@@H]1CCO (stereo not given in full),/,/,189.5*,6.9,/,/
Cc1ccc(NC(=O)c2cc(-c3ccc(C)c(C)c3O)n[nH]2)cc1C,0.3,-10.3,6.0,1.7,6.9,22.6*
COc1ccc(NC(=O)c2cc(-c3ccc(C)c(C)c3O)n[nH]2)cc1Cl,0.6,-0.6,-22.6,16.4,-0.9,12.9
Cc1cccc(C(=O)NC(=S)NNC(=O)COc2c(C)cccc2C)c1,-1.8,-25.5,75.9*,-4.4,/,-0.5
CC(=O)N(C)C[C@@H]1Oc2cc(-c3ccc(C#N)cc3)ccc2S(=O)(=O)N([C@H](C)CO)C[C@H]1C,/,4.2[16.7 µM],4.9,/,53.9,/
O=C1CNC[C@@H]2[C@@H](c3ccc(C4=CCCC4)cc3)[C@@H](CO)N12,/,/,14.8,/,/,/
FC(F)(F)c1cnc(NNC(=S)Nc2ccc(Cl)cc2)c(Cl)c1,2.0,55.0*,-23.6,76.2*,/,-5.5
CCc1ccc(-c2nc(SCC(=O)c3c(N)n(C)c(=O)n(C)c3=O)n[nH]2)cc1,-0.4,-7.0,10.4,14.1,-2.1,-3.8
C[C@H]1CN([C@@H](C)CO)C(=O)c2cc(C#CC3CC3)cnc2O[C@H]1CN(C)Cc1cccc(C(=O)O)c1,/,-10.6[16.7 µM],-13.5,-13.8,2.3,/
O=c1[nH]c2c(c(=O)[nH]1)CCCCCC2,0.8,3.7,0.4,/,-0.3,-15.5
SMILES,CDK5 inh,HIV Env fusion,INS-1E GSIS act,PAX8 inh HTS,Cneo AK release,dFosB act
O=C(NCCc1ccccc1F)c1ccc2c(c1)OCCO2,1.1,75.6*,20.4,110.2*,-9.2,-4.1
O=C(Nc1ccc2nc3n(c(=O)c2c1)CCCCC3)c1c(F)ccc([N+](=O)[O-])c1F,-0.7,14.6,-36.3,71.7*,-1.3,0.6
C[C@@H]1CC(=O)NCC/C=C\C[C@@H](c2ccc3c(c2)OCO3)NC1=O,/,/,-1.5,/,/,/
COc1ccc(CN(C)C[C@H]2Oc3ccc(NC(=O)NC4CCCCC4)cc3CC(=O)N([C@@H](C)CO)C[C@H]2C)cc1,/,7.0[16.7 µM],-9.6,14.7,-1.1,/
CCN(CC)c1ccc(Nc2nc(N3CCOCC3)c3ccccc3n2)cc1,-1.8,56.8*,/,11.9,0.0,-1.5
CC(=O)Nc1cccc(-c2cc(NC=O)c3ncc(-c4ccc(C(C)=O)cc4)n3c2)c1,/,15.6,7.9,70.9*,3.8,/
CN(C(=O)c1ccc(NC(=O)Cc2ccc(NC(=O)C3CCCN(C(=O)CCc4ccccc4)C3)cc2)cc1)C1CC1 (stereo not given),0.1,55.9*,-10.1,11.6,0.3,-3.3
Cc1cc(NC(=O)COC(=O)c2oc3c(Cl)cccc3c2C)no1,1.8,7.0,64.6*,18.7,-1.8,2.3
COc1cccc(/C=N/NC(=O)CC2C(=O)NN=C2C)c1O (stereo not given),0.7,69.8*,/,/,-0.4,-4.7
CCCCN=C1NN=C(c2ccc3c(c2)OCCO3)CS1,0.4,-20.4,5.2,-110.0,/,-7.1
COCCNC(=O)C[C@@H]1CC[C@@H](NS(=O)(=O)c2ccc(C)cc2)[C@@H](CO)O1,/,5.9[16.7 µM],15.8,3.4,-0.2,/
N#C/C(C(=O)N1CCCCC1)=C1\Nc2ccccc2S1,-0.3,/,/,/,-3.3,-6.8
O=C(CCN1CCCCC1)NCC[C@H]1CC[C@H](NC(=O)C2CC2)[C@H](CO)O1,/,10.0[16.7 µM],23.8,2.2,0.1,/
Cc1cc(C)n2c(SCC(=O)Nc3cc(C)on3)nnc2n1,-0.8,-10.9,/,/,1.5,3.1
C[C@@H]1CCCCO[C@@H](CN(C)C(=O)Nc2ccc(C(F)(F)F)cc2)[C@H](C)CN([C@H](C)CO)C(=O)c2cc(NC(=O)Nc3ccccc3)ccc2O1,/,43.5[16.7 µM],-11.0,63.5*,-1.3,/
C[C@@H]1CN([C@@H](C)CO)C(=O)Cc2cc(NC(=O)C3CCCCC3)ccc2O[C@H]1CN(C)Cc1ccc(Cl)c(Cl)c1,/,43.1[16.7 µM],-7.2,94.7*,0.6,/
COc1ccc2c3c([nH]c2c1)[C@@H](CO)N(C(C)=O)CC31CCN(C(=O)Nc2ccc(F)cc2)CC1,/,/,4.8,/,/,/
